Data taken from ChEMBL document CHEMBL3352630, “Sequestered fulvinol-related polyacetylenes in Peltodoris atromaculata” (J Nat Prod, 2014).

Columns and labels:
[1] = Growth inhibition of human Hs683 cells after 72 hrs by MTT assay; format: functional, cell-based; settings: Hs 683, 72 h
Outline: (§1)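 Human cancer cells (carcinoma: A549, MCF-7, PC-3; glioma: Hs683, U373; melanoma: SK-MEL-28) were cultured with the test compound for 72 h. Growth was read by MTT colorimetric assay, and the IC50 for in vitro growth inhibition is given in μM. Etoposide was run alongside as the reference agent.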

[2] = Growth inhibition of human U373 cells after 72 hrs by MTT assay; format: functional, cell-based, U-373MG ATCC; settings: U373 MG; outline: as §1
[3] = Growth inhibition of human PC3 cells after 72 hrs by MTT assay; format: functional, cell-based; settings: PC-3, 72 h; outline: as §1
MCF7 = test: Growth inhibition of human MCF7 cells after 72 hrs by MTT assay; format: functional, cell-based; settings: MCF7, 72 h; outline: as §1
SK-MEL-28 = test: Growth inhibition of human SK-MEL-28 cells after 72 hrs by MTT assay; format: functional, cell-based; settings: SK-MEL-28, 72 h; outline: as §1
A549 = test: Growth inhibition of human A549 cells after 72 hrs by MTT assay; format: functional, cell-based; settings: A549, 72 h; outline: as §1

IC50 (MCF7) | IC50 (SK-MEL-28) | IC50 (A549) | Structure (SMILES) | IC50 [1] | IC50 [2] | IC50 [3]
82 µM | > 100 µM | 37 µM | C#CC(=O)/C=C/CCCCCCCCC/C=C\CCCC/C=C\CCCC/C=C\CCCCCCCCCCCCC/C=C/C(=O)C#C | > 100 µM | > 100 µM | 86 µM
23 µM | 11 µM | 28 µM | C#C[C@@H](O)/C=C/CCCCCCCCC/C=C\CCCC/C=C\CCCC/C=C\CCCCCCCCCCCCC/C=C/[C@H](O)C#C | 36 µM | 19 µM | 18 µM
15 µM | 3 µM | 31 µM | C#C[C@@H](O)/C=C/CCCCCCCCCCCCC/C=C\CCCC/C=C\CCCC/C=C\C/C=C\CCCCCC(O)/C=C/[C@H](O)C#C (some centres undefined) | 23 µM | 15 µM | 32 µM
17 µM | 1 µM | 0.1 µM | COc1cc([C@@H]2c3cc4c(cc3[C@@H](O[C@@H]3O[C@@H]5CO[C@@H](C)O[C@H]5[C@H](O)[C@H]3O)[C@H]3COC(=O)[C@H]23)OCO4)cc(OC)c1O [ETOPOSIDE] | 1 µM | 7 µM | 2 µM
